Here are results for 6 compounds from ChEMBL document CHEMBL2417423, “Synthesis and antifungal activities of miltefosine analogs” (Bioorg Med Chem Lett, 2013).

Molecules are shown by their SMILES. ≈ marks a conversion by molar mass, not a printed value. Calls of active or inactive are those of the source. Some results are limits rather than exact numbers.

The test system of test [1] is Pichia kudriavzevii. Put plainly: Antifungal activity against Candida krusei ATCC 6258 at 20 ug/ml after 48 hrs. The test is classed as functional, organism-based.
For test [2], the system named is HepG2. Put plainly: Cytotoxicity against human HepG2 cells after 48 hrs by neutral red. The test is classed as cell-based. Particulars: HepG2, 48 h.
For test [3], the system named is Pichia kudriavzevii. As to the kind of experiment: Antifungal activity against Candida krusei ATCC 6258 at 20 ug/ml after 48 hrs by spectrophotometry. The test is classed as functional, organism-based.
The test system of test [4] is Cryptococcus neoformans. Put plainly: Antifungal activity against Cryptococcus neoformans ATCC 90113 at 20 ug/ml after 72 hrs. The test is classed as functional, organism-based.
In test [5] the test system is Candida albicans. Put plainly: Antifungal activity against Candida albicans ATCC 90028 at 20 ug/ml after 48 hrs by spectrophotometry. The test is classed as functional, organism-based.
In test [6] the test system is Nakaseomyces glabratus. As to the kind of experiment: Antifungal activity against Candida glabrata ATCC 90030 after 48 hrs by spectrophotometry. The test is classed as functional. To be noted: ATCC 90030, 48 h. An outline of the steps:
(§1)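 MIC is the lowest concentration with no detectable growth. MFC: 5 μL from each clear well moved to agar at 35°C, 48 h for Candida spp. and A. fumigatus, 72 h for C. neoformans; lowest concentration that kills. Values are means of three independent experiments (two for one analog).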

For test [7], the system named is Nakaseomyces glabratus. As to the kind of experiment: Antifungal activity against Candida glabrata ATCC 90030 after 48 hrs. The test is classed as functional. To be noted: ATCC 90030, 48 h. The method, boiled down:
as §1

Test [8] is described as follows: Cytotoxicity against pig LLC-PK11 cells after 48 hrs by neutral red. The test is classed as cell-based. To be noted: Sus scrofa, LLC-PK11, 48 h.
The subject of test [9] is Cryptococcus neoformans. Put plainly: Antifungal activity against Cryptococcus neoformans ATCC 90113 at 20 ug/ml after 72 hrs by spectrophotometry. The test is classed as functional, organism-based.
Test [10] has as its system Vero. Put plainly: Cytotoxicity against african green monkey Vero cells after 48 hrs by neutral red. To be noted: Chlorocebus sabaeus. The test is classed as cell-based.
Test [11] concerns Aspergillus fumigatus. Put plainly: Antifungal activity against Aspergillus fumigatus ATCC 90906 at 20 ug/ml after 48 hrs by spectrophotometry. The test is classed as functional, organism-based.
Test [12] relates to Candida albicans. Put plainly: Antifungal activity against Candida albicans ATCC 90028 at 20 ug/ml after 48 hrs. The test is classed as functional, organism-based.
The subject of test [13] is Aspergillus fumigatus. Put plainly: Antifungal activity against Aspergillus fumigatus ATCC 90906 at 20 ug/ml after 48 hrs. The test is classed as functional, organism-based.
Test [14] deals with Aspergillus fumigatus. As to the kind of experiment: Antifungal activity against Aspergillus fumigatus ATCC 90906 after 48 hrs. Particulars: ATCC 90906, 48 h. The test is classed as functional. The method, boiled down:
as §1

In test [15] the test system is Pichia kudriavzevii. Put plainly: Antifungal activity against Candida krusei ATCC 6258 after 48 hrs. The test is classed as functional. To be noted: ATCC 6258, 48 h. The method, boiled down:
as §1

The test system of test [16] is Candida albicans. Put plainly: Antifungal activity against Candida albicans ATCC 90028 after 48 hrs. The test is classed as functional. To be noted: ATCC 90028, 48 h. The method, boiled down: as §1
In test [17] the test system is Aspergillus fumigatus. As to the kind of experiment: Antifungal activity against Aspergillus fumigatus ATCC 90906 after 48 hrs by spectrophotometry. Particulars: ATCC 90906, 48 h. The test is classed as functional. An outline of the steps:
as §1

Test [18] relates to Candida albicans. Put plainly: Antifungal activity against Candida albicans ATCC 90028 after 48 hrs by spectrophotometry. The test is classed as functional. To be noted: ATCC 90028, 48 h. The method, boiled down:
as §1

The test system of test [19] is Pichia kudriavzevii. As to the kind of experiment: Antifungal activity against Candida krusei ATCC 6258 after 48 hrs by spectrophotometry. The test is classed as functional. Particulars: ATCC 6258, 48 h. An outline of the steps:
as §1

The subject of test [20] is Candida albicans. As to the kind of experiment: Antifungal activity against Candida albicans SC5314 infected in CD-1 mouse assessed as host survival at 25 mg/kg, po administered 4, 24, 48, 72, and 96 hrs post inoculation measured up to 12 days relative to control. The test is classed as functional, organism-based. More on the design: dose 25 mg/kg. The method, boiled down:
(§2)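 Male CD1 mice, 6-7 weeks old, five per group, infected by tail-vein injection of 1 × 10^6 C. albicans SC5314 cells. Dosed intraperitoneally or orally at 4, 24, 48, 72 and 96 h post inoculation; PBS-treated controls. Survival followed for 12 days and compared by Log-rank test.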

The test system of test [21] is Cryptococcus neoformans. Put plainly: Antifungal activity against Cryptococcus neoformans ATCC 90113 after 72 hrs. The test is classed as functional. To be noted: ATCC 90113, 72 h. An outline of the steps: as §1
The subject of test [22] is Candida albicans. Put plainly: Antifungal activity against Candida albicans SC5314 infected in CD-1 mouse assessed as host survival at 5 mg/kg, ip administered 4, 24, 48, 72, and 96 hrs post inoculation measured up to 8 days relative to control. The test is classed as functional, organism-based. Further details: dose 5 mg/kg.
Test [23] has as its system Cryptococcus neoformans. Put plainly: Antifungal activity against Cryptococcus neoformans ATCC 90113 after 72 hrs by spectrophotometry. The test is classed as functional. To be noted: ATCC 90113, 72 h. An outline of the steps:
as §1

Test [24] deals with Candida albicans. Put plainly: Antifungal activity against Candida albicans SC5314 infected in CD-1 mouse assessed as host survival at 5 mg/kg, po administered 4, 24, 48, 72, and 96 hrs post inoculation measured up to 12 days relative to control. Further details: dose 5 mg/kg. The test is classed as functional, organism-based. An outline of the steps:
as §2

Test [25] has as its system Candida albicans. As to the kind of experiment: Antifungal activity against Candida albicans SC5314 infected in CD-1 mouse assessed as host survival at 1 mg/kg, ip administered 4, 24, 48, 72, and 96 hrs post inoculation measured up to […] relative to control. The test is classed as functional, organism-based. More on the design: dose 1 mg/kg.

With `CCCCCCCCCCCCCCCCCCOP(=O)([O-])OCC[N+](C)(C)Cc1ccccc1`, the outcome in test [1], in [3], in [4], in [5], in [9] and in test [11] was inactive. The outcome in test [12] and in [13] was inactive. Also, the IC50 (usually the concentration that inhibits the measured activity by half) in test [2] is 13 µg/mL (≈ 25.4 µM); in test [8] it was 4.7 µg/mL (≈ 9.18 µM); in test [10] it was over 25 µg/mL. In [6], the MIC (usually the smallest concentration in the dilution series that meets the test's criterion for growth inhibition) came to 4.2 µg/mL (≈ 8.21 µM). Further, in test [7], the minimal fungicidal concentration (MFC) (in general, the lowest tested concentration that kills the fungus rather than only halting it) turned out to be 4.2 µg/mL (≈ 8.21 µM).

For `C[C@@H]1[C@H](O)[C@@H](C)/C=C/C=C/C=C/C=C/C=C/C=C/C=C/[C@H](O[C@@H]2O[C@H](C)[C@@H](O)[C@H](N)[C@@H]2O)C[C@@H]2O[C@](O)(C[C@@H](O)C[C@@H](O)[C@H](O)CC[C@@H](O)C[C@@H](O)CC(=O)O[C@H]1C)C[C@H](O)[C@H]2C(=O)O` [AMPHOTERICIN B], the MFC in test [14] is 5 µg/mL (≈ 5.41 µM); in [15], 1.7 µg/mL (≈ 1.84 µM); in test [16], 1 µg/mL (≈ 1.08 µM); in test [7], 1.5 µg/mL (≈ 1.62 µM). Besides, the MIC is 2.5 µg/mL (≈ 2.71 µM) in test [17], 1.3 µg/mL (≈ 1.41 µM) in test [6], 0.9 µg/mL (≈ 0.974 µM) in test [18] and 1.7 µg/mL (≈ 1.84 µM) in test [19].

With `CCCCCCCCCCCCCCCCOP(=O)([O-])OCC[N+](C)(C)Cc1ccc(Br)cc1`, the result in test [1], in test [3], in test [4], in [5], in [9] and in test [12] was inactive. The results for the MFC in [14] and in [7] were 20 µg/mL (≈ 35.6 µM) and 10.8 µg/mL (≈ 19.2 µM), respectively. The figures for the IC50 in test [2], in [8] and in test [10] were 21.3 µg/mL (≈ 37.9 µM), 5.5 µg/mL (≈ 9.78 µM) and over 25 µg/mL, respectively. The MIC stood at 20 µg/mL (≈ 35.6 µM) in [17] and 10.8 µg/mL (≈ 19.2 µM) in test [6].

As to `CCCCCCCCCCCCCCCCOP(=O)([O-])OCC[N+](C)(C)Cc1ccccc1`, the MFC came out at 2.5 µg/mL (≈ 5.17 µM) in test [14]; 15 µg/mL (≈ 31 µM) in test [15]; 2.5 µg/mL (≈ 5.17 µM) in test [16]; 3.3 µg/mL (≈ 6.82 µM) in test [21]; 3.3 µg/mL (≈ 6.82 µM) in test [7]. Besides, the IC50 in [2] is over 25 µg/mL; in [8], 4.8 µg/mL (≈ 9.92 µM); in test [10], over 25 µg/mL. The outcome in test [20], in test [22], in test [24] and in test [25] was inactive. Further, the MIC was 2.5 µg/mL (≈ 5.17 µM) in test [17]; 3.3 µg/mL (≈ 6.82 µM) in test [6]; 2.5 µg/mL (≈ 5.17 µM) in test [18]; 5 µg/mL (≈ 10.3 µM) in [19]; 3.3 µg/mL (≈ 6.82 µM) in test [23].

Consider `CCCCCCCCCCCCCCCCOP(=O)([O-])OCC[N+](C)(C)C/C=C/c1ccccc1`, for which the MFC is 5 µg/mL (≈ 9.81 µM) in test [14], 3.3 µg/mL (≈ 6.47 µM) in test [15] and 3.3 µg/mL (≈ 6.47 µM) in [7]. Further, the IC50 in [2] is 19.6 µg/mL (≈ 38.5 µM); in test [8], 2.1 µg/mL (≈ 4.12 µM); in [10], over 25 µg/mL. In addition, the result in test [4], in test [5], in [9] and in [12] was inactive. For the same compound, the minimum inhibitory concentration (MIC) came to 2.5 µg/mL (≈ 4.9 µM) in test [17], 2.5 µg/mL (≈ 4.9 µM) in test [6] and 3.3 µg/mL (≈ 6.47 µM) in test [19].

For the compound `C=CC[N+](C)(C)CCOP(=O)([O-])OCCCCCCCCCCCCCCCC`, the result in test [1], in test [3], in test [4], in [5], in test [9] and in [11] was inactive. The outcome in [12] and in [13] was inactive. The IC50 in test [2] is 13.2 µg/mL (≈ 30.4 µM); in test [8], 4.1 µg/mL (≈ 9.46 µM); in [10] it was over 25 µg/mL. The MIC in [6] turned out to be 16.6 µg/mL (≈ 38.3 µM). The compound further came in with an MFC in test [7] of 16.6 µg/mL (≈ 38.3 µM).
